The subject of data set [1] is Rattus norvegicus. The data set can be described thus: Drug uptake in Sprague-Dawley rat at 10 mg/kg, po up to 8 hrs. Format: ADME, organism-based. Further details: dose 10 mg/kg, route oral; call rule not given here. To be noted: in vivo. The method, boiled down:
(§1)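 Male SD rats (180–220 g, n=3), fasted overnight, single oral gavage dose as suspension in 1% Tween 80 / 0.5% w/v methyl cellulose in water. Blood (K2EDTA) drawn 0.5–24 h post dose. Plasma taken by liquid–liquid extraction with internal standard and measured by achiral LC/MS/MS. Values given as mean ± SD.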

A short description of data set [2]: Tmax in Sprague-Dawley rat at 10 mg/kg, po. The data set is classed as ADME, organism-based. Further details: dose 10 mg/kg, route oral. To be noted: in vivo. The method, boiled down:
as §1

For data set [3], the system named is Mus musculus. The data set can be described thus: Inhibition of oxaliplatin-induced peripheral neuropathic pain in acetone spray-induced cold allodynia C57/BL6 mouse model assessed as inhibition of nocifensive paw licking behavior at 30 mg/kg, po. The data set is classed as functional. Put shortly: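 Male C57/BL6 mice (20–30 g) received oxaliplatin (3 mg/kg ip, in 5% glucose, 10 ml/kg) and were tested for cold allodynia 3 days later. Compound was dosed po 30 min before acetone spray, with 0.5% MC as vehicle. Nocifensive paw licking/flicking was scored. Analysis was one-way ANOVA with Bonferroni versus vehicle.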

The test system of data set [4] is Mus musculus. The data set can be described thus: Inhibition of oxaliplatin-induced peripheral neuropathic pain in po dosed acetone spray-induced cold allodynia C57/BL6 mouse model assessed as inhibition of nocifensive paw licking behavior. The data set is classed as functional, organism-based. The method, boiled down:
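Male C57/BL6 mice (20–30 g) given oxaliplatin 3 mg/kg ip in 5% glucose and tested for cold allodynia 3 days later. Compound given po (3, 10, 30 mg/kg) 30 min before acetone spray, vehicle 0.5% MC. Nocifensive paw licking recorded. One-way ANOVA with Bonferroni test.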

Data set [5] deals with Rattus norvegicus. Briefly: Inhibition of acetone spray-induced cold allodynia in Sprague-Dawley rat chronic constriction injury model at 10 mg/kg, po after 3 hrs. The data set is classed as functional. The method, boiled down:
(§2)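 Male SD rats (160–200 g) with sciatic nerve chronic constriction injury under ketamine/xylazine, tested 7 days later at 21 ± 0.5 °C. Oral dose, vehicle 0.5% MC. Acetone 100 µl sprayed on ipsilateral paw, repeated 3–5 times at 5 min intervals. Flinches and licking counted over 2 min at 0, 0.5, 1, 2 and 3 h, scored clinically.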

Data set [6] relates to Rattus norvegicus. Briefly: Inhibition of acetone spray-induced cold allodynia in Sprague-Dawley rat chronic constriction injury model at 10 mg/kg, po after 2 hrs. Format: functional. Put shortly:
as §2

The test system of data set [7] is Rattus norvegicus. The data set can be described thus: Inhibition of acetone spray-induced cold allodynia in Sprague-Dawley rat chronic constriction injury model at 10 mg/kg, po after 1 hr. Format: functional. Put shortly: as §2
For data set [8], the system named is Rattus norvegicus. Briefly: Inhibition of acetone spray-induced cold allodynia in Sprague-Dawley rat chronic constriction injury model at 10 mg/kg, po after 0.5 hrs. The data set is classed as functional. Put shortly: as §2
Data set [9] addresses Transient receptor potential cation channel subfamily M member 8 (Rattus norvegicus, UniProt Q8R455). Briefly: Antagonist activity at rat TRPM8 by 45Ca2+ uptake assay.
The subject of data set [10] is Rattus norvegicus. Briefly: AUC (0 to t) in Sprague-Dawley rat at 10 mg/kg, po. Further details: dose 10 mg/kg, route oral. The conditions noted are these: in vivo. The data set is classed as ADME, organism-based, Plasma. Put shortly:
as §1

The nature of data set [11]: Cmax in Sprague-Dawley rat at 10 mg/kg, po. Format: ADME, organism-based. Further details: dose 10 mg/kg, route oral. The conditions noted are these: in vivo. Put shortly: as §1
Data set [12] in a line: Metabolic stability in human liver microsomes assessed as compound remaining at 1 uM after 60 mins by LC/MS/MS analysis. The data set is classed as ADME, Microsome. The conditions noted are these: read-out: Stability. The method, boiled down:
(§3)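 Liver microsomes (1.0 mg/mL protein) from male CD1 mouse, Wistar rat, Beagle dog, Cynomolgus monkey, or pooled human. Test item 1.0 µM in KH2PO4 buffer pH 7.4 with 2.0 mM NADPH (final) at 37 °C for 60 min, stopped with TBME. Extract read by LC/MS/MS as area ratio to internal standard. Percent remaining is 60 min relative to 0 min.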
Background: Microsomes from liver hold many membrane-bound enzymes, among them those of drug oxidation.

Data set [13] is described as follows: Metabolic stability in cynomolgus monkey liver microsomes assessed as compound remaining at 1 uM after 60 mins by LC/MS/MS analysis. Format: ADME, Macaca fascicularis, Microsome. To be noted: read-out: Stability. The method, boiled down:
as §3

Data set [14] can be described thus: Metabolic stability in Beagle dog liver microsomes assessed as compound remaining at 1 uM after 60 mins by LC/MS/MS analysis. Format: ADME, Canis lupus familiaris, Microsome. The conditions noted are these: read-out: Stability. Put shortly: as §3
The nature of data set [15]: Metabolic stability in Wistar rat liver microsomes assessed as compound remaining at 1 uM after 60 mins by LC/MS/MS analysis. Format: ADME, Microsome. The conditions noted are these: read-out: Stability. Put shortly:
as §3

A short description of data set [16]: Metabolic stability in CD-1 mouse liver microsomes assessed as compound remaining at 1 uM after 60 mins by LC/MS/MS analysis. The data set is classed as ADME, Microsome. The conditions noted are these: read-out: Stability. The method, boiled down:
as §3

Data set [17] addresses Transient receptor potential cation channel subfamily A member 1 (Homo sapiens) (UniProt O75762). Briefly: Antagonist activity at human TRPA1 expressed in CHO cells assessed as inhibition of allyl isothiocyanate-induced 45Ca2+ uptake at 1 uM incubated for 10 mins prior to allyl isothiocyanate-challenge measured after 2 to 5 mins by liquid scintillation counting analysis. Format: cell-based. The method, boiled down:
(§4)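 CHO cells stably expressing human TRPA1, TRPV1, TRPV3 or TRPV4. Temperature 30 °C for TRPV1, 32 °C for TRPV3, 25 °C for TRPV4 and TRPA1. Compound preincubated 10 min, then 45Ca2+ (5 µCi/mL final) and agonist added. Wash after 2–5 min, lyse, scintillation count. TRPV1 IC50 from six-point curves in at least two experiments. TRPA1, TRPV3 and TRPV4 run in duplicate as % inhibition at 1.0 µM.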

Data set [18] concerns the target Transient receptor potential cation channel subfamily V member 4 (Homo sapiens) (UniProt Q9HBA0). Briefly: Antagonist activity at human TRPV4 expressed in CHO cells assessed as inhibition of 4alphaPDD-induced 45Ca2+ uptake at 1 uM incubated for 10 mins prior to 4alphaPDD-challenge measured after 2 to 5 mins by liquid scintillation counting analysis. The data set is classed as cell-based. The method, boiled down: as §4

For data set [19], the target named is T1, Transient receptor potential cation channel subfamily V member 3 (Homo sapiens) (UniProt Q8NET8).
T1 sequence (whole entry): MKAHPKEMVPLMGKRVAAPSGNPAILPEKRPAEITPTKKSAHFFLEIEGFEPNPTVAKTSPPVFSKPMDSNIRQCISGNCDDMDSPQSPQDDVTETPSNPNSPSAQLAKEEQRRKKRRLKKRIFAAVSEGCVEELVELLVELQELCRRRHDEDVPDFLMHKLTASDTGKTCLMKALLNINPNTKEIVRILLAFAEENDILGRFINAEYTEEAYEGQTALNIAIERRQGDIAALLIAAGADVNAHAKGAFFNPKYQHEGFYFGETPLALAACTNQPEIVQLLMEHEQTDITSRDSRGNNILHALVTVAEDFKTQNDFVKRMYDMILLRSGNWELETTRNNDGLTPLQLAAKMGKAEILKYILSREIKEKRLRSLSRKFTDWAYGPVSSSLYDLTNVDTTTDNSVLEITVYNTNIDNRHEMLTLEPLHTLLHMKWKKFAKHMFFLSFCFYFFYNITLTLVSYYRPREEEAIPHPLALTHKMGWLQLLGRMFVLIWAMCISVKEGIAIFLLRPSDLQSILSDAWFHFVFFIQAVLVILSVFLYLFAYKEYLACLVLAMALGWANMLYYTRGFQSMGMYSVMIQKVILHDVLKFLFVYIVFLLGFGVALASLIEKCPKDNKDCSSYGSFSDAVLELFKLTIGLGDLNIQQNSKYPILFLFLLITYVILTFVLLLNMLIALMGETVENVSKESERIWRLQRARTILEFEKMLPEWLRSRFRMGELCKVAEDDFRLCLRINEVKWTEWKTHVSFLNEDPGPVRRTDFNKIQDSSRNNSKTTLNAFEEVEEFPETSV
The data set can be described thus: Antagonist activity at human TRPV3 expressed in CHO cells assessed as inhibition of 2APB-induced 45Ca2+ uptake at 1 uM incubated for 10 mins prior to 2APB-challenge measured after 2 to 5 mins by liquid scintillation counting analysis. The data set is classed as cell-based. The method, boiled down:
as §4

Data set [20] concerns the target Transient receptor potential cation channel subfamily V member 1 (Homo sapiens, UniProt Q8NER1). Briefly: Antagonist activity at human TRPV1 expressed in CHO cells assessed as inhibition of capsaicin-induced 45Ca2+ uptake incubated for 10 mins prior to capsaicin-challenge measured after 2 to 5 mins by liquid scintillation counting analysis. The data set is classed as cell-based. Put shortly: as §4

The target in data set [21] is Transient receptor potential cation channel subfamily M member 8 (Homo sapiens, UniProt Q7Z2W7). The data set can be described thus: Antagonist activity at human TRPM8 expressed in CHO cells assessed as inhibition of icilin-induced 45Ca2+ uptake incubated for 10 mins prior to icilin-challenge measured after 4 mins by liquid scintillation counting analysis. The data set is classed as cell-based. Put shortly: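 CHO cells stably expressing human TRPM8 in DMEM F-12 with 10% FBS and G418, seeded overnight. Assay buffer is DMEM F12 with 0.1% BSA and 1.8 mM CaCl2, run at 25 °C. Compound added 10 min before 45Ca2+ (5 µCi/mL final) and icilin. Wash after 4 min, lyse, count cpm. IC50 from six-point curves by nonlinear regression, at least two independent experiments.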

In data set [22] the test system is Mus musculus. The data set can be described thus: Inhibition of icilin-induced wet dog shakes in C57/BL6 mouse at 30 mg/kg, po administered 30 mins prior to icilin-challenge measured for 30 mins. Format: functional. Put shortly: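 Male C57/BL6 mice (20–30 g) acclimatized in a bell jar 10 min daily for 3 days. Icilin 30 mg/kg ip in 20% DMSO / 1% Tween 80. Compound given po 30 min before icilin, vehicle 0.5% MC. Wet dog shakes counted for 30 min after icilin. One-way ANOVA with Bonferroni test.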

Transient receptor potential cation channel subfamily M member 8 (Rattus norvegicus, UniProt Q8R455), sequence (Q8R455 whole entry): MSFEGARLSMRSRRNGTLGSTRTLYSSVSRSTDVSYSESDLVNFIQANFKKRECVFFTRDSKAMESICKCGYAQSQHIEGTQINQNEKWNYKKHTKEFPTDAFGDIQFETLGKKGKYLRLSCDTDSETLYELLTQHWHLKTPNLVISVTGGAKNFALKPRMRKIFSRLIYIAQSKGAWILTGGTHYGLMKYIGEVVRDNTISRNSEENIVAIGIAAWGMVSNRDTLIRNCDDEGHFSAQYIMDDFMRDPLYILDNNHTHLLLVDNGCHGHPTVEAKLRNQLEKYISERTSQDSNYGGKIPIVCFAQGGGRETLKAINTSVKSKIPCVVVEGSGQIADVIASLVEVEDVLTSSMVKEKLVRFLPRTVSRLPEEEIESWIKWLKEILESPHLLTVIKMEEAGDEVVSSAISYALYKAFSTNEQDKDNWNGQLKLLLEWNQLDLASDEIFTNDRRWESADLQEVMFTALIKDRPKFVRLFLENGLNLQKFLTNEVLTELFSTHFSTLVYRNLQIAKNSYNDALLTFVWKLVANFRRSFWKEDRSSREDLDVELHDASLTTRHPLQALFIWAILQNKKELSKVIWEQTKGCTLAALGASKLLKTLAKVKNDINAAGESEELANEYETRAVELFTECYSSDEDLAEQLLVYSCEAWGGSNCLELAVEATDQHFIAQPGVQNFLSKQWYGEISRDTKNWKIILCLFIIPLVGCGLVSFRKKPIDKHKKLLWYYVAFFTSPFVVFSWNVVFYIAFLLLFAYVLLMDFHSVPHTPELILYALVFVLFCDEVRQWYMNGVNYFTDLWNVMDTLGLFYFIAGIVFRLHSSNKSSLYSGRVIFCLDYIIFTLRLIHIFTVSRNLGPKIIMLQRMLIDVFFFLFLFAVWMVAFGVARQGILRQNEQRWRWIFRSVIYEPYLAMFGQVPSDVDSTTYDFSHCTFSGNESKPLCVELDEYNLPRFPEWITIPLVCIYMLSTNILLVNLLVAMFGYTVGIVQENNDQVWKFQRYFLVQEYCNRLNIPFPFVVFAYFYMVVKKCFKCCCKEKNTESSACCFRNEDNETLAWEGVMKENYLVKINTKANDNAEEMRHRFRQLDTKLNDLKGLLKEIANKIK
Transient receptor potential cation channel subfamily A member 1 (Homo sapiens), sequence (O75762 whole entry): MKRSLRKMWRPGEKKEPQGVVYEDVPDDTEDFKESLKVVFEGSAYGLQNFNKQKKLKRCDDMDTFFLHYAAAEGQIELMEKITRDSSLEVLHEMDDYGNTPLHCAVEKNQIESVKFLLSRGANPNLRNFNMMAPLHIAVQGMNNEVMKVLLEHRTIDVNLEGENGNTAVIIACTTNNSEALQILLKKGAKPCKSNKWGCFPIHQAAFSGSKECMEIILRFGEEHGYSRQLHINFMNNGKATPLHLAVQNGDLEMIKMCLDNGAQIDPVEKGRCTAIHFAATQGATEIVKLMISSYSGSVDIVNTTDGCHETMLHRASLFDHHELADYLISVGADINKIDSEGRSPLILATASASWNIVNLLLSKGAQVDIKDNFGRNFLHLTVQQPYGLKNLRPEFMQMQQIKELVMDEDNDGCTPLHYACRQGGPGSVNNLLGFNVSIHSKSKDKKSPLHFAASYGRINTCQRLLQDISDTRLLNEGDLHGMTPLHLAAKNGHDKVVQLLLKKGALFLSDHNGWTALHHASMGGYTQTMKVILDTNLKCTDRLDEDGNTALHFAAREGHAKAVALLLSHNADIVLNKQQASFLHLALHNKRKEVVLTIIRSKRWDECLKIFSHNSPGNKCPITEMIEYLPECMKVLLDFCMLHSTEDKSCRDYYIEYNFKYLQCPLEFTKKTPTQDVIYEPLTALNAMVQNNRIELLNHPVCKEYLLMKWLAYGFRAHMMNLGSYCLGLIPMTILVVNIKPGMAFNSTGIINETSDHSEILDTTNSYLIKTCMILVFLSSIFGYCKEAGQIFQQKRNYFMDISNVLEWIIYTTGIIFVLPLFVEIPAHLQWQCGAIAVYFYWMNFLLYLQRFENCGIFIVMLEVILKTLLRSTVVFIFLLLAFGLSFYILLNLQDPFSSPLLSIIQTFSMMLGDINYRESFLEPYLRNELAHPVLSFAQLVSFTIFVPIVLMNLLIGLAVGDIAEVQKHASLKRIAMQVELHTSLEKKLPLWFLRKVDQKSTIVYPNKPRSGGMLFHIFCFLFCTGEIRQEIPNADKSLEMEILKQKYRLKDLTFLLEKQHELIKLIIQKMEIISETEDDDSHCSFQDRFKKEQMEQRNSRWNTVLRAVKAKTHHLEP
Transient receptor potential cation channel subfamily V member 1, sequence (Q8NER1 whole entry): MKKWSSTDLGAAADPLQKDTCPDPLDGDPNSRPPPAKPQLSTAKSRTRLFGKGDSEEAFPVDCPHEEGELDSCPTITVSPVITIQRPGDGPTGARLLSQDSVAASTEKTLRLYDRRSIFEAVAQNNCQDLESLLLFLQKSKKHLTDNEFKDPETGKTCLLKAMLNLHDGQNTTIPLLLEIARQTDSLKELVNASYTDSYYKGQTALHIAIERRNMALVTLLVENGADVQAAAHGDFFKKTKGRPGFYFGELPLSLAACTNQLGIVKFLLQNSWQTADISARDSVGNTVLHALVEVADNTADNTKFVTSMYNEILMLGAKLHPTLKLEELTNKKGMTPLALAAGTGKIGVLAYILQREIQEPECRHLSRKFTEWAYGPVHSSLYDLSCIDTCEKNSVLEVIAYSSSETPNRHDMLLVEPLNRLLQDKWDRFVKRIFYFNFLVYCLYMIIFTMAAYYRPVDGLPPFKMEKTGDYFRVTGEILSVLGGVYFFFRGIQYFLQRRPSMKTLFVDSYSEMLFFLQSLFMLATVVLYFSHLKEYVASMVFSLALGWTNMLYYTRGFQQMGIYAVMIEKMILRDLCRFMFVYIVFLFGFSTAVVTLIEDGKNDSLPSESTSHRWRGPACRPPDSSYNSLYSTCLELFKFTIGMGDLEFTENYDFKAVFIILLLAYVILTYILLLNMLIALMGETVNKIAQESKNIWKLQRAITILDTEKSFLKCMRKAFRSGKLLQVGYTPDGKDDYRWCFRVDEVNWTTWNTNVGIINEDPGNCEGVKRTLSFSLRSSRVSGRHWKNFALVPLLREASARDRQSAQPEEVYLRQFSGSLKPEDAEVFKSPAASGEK
Transient receptor potential cation channel subfamily V member 4 (Homo sapiens), sequence (Q9HBA0 whole entry): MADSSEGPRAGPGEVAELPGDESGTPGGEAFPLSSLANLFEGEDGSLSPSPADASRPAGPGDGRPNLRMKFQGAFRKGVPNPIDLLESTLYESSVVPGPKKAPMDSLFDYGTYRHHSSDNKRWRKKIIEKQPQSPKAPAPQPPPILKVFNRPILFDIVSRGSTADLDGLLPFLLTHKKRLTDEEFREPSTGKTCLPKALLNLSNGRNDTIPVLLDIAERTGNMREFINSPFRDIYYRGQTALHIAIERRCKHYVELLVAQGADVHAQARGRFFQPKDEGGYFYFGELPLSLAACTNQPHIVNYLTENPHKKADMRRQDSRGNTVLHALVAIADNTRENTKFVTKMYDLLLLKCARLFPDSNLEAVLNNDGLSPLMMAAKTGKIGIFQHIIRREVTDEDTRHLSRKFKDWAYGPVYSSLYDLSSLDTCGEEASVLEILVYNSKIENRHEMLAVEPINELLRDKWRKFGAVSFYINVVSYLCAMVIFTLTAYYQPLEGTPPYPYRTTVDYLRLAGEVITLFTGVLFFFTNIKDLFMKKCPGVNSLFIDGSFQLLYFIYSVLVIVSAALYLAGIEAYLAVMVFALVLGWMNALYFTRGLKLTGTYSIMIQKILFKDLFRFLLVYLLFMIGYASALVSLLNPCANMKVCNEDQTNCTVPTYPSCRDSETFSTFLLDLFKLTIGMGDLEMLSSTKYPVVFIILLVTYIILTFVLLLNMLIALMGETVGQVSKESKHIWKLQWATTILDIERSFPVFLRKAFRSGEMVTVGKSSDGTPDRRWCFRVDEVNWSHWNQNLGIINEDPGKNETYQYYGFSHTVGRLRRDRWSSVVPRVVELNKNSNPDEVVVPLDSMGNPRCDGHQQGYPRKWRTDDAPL
Transient receptor potential cation channel subfamily M member 8 (Homo sapiens, UniProt Q7Z2W7), sequence (Q7Z2W7 whole entry): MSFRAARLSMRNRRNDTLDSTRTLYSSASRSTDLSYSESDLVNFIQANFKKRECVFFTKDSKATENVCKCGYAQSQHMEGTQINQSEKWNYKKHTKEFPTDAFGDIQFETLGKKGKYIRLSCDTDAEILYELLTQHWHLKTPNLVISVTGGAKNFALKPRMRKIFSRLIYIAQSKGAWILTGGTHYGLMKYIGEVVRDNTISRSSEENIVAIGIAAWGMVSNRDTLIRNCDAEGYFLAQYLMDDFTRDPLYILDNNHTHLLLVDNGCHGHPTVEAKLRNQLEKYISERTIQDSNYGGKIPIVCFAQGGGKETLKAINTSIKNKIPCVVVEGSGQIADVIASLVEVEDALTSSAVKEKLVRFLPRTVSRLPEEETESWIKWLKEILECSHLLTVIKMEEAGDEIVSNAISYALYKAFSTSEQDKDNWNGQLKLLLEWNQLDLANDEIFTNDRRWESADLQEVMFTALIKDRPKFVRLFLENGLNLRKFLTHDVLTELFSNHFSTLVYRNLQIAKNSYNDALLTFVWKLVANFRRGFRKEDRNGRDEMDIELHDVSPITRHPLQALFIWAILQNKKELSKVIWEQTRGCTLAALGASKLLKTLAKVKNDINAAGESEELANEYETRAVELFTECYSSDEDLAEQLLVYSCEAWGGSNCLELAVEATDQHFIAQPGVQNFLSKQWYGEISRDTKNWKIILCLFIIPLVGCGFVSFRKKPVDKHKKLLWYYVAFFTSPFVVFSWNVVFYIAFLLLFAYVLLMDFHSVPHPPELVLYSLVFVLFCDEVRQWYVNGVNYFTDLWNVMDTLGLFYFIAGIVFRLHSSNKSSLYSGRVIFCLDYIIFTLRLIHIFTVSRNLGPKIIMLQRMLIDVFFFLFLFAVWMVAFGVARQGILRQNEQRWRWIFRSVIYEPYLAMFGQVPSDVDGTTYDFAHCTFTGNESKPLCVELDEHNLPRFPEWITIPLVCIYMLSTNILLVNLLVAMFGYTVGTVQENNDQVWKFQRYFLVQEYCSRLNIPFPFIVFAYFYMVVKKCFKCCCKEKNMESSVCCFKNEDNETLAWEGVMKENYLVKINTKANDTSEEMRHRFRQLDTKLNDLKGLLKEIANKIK

One may read the Tmax as the time at which the peak concentration occurs. By inhibition is commonly meant the percentage by which the read-out fell short of the control. Broadly, the IC50 is the concentration that gives 50% inhibition. What is called Cmax is the maximum level reached in the sampled fluid or tissue. With `O=C(Nc1ccc(OC(F)(F)F)cc1)N1CCC2(CC1)C[C@@H](O)c1cccc(Cl)c1O2`, in the data set with Rattus norvegicus [1], the Drug uptake result is listed as “Active”. Besides, in data set [2], the Tmax stood at 1 h. In addition, the Efficacy in the data set on Mus musculus [3] was determined as 100%; with Rattus norvegicus [5], 65%; with Rattus norvegicus [6], 74%; in the data set with Rattus norvegicus [7], 66%; in the data set with Rattus norvegicus [8], 39%; with Mus musculus [22], 72%. Further, the inhibition result was “Dose-dependent effect” in the data set on Mus musculus [4], 23.5% in [17], 38.8% in [18] and 27.7% in [19]. For the same compound, the values for the IC50 in data set [9], in data set [20] and in data set [21] were 16.5 nM, > 1000 nM and 8.9 nM, respectively. For the same compound, in the data set on Rattus norvegicus [10], the AUCt stood at 4980 ng·h/mL. This compound had a Cmax in data set [11] of 1090 ng/mL. Also, the remaining at 1 h, 1 µM in [12] is 67%; in data set [13], 72%; in data set [14], 42%; in data set [15], 79%; in [16], 81%.

The record behind these values is ChEMBL document CHEMBL2440039, “Synthesis and pharmacological evaluation of novel N-aryl-3,4-dihydro-1'H-spiro[chromene-2,4'-piperidine]-1'-carboxamides as TRPM8 antagonists” (Bioorg Med Chem, 2013).
